Source: ChEMBL document CHEMBL1126550, “Nanomolar-affinity, non-peptide oxytocin receptor antagonists” (J Med Chem, 1993)

Experiments:
Rattus norvegicus [1] = species on record: Rattus norvegicus; test: Tested for antagonistic activity in isolated rat uterus; format: functional; settings: read-out: pA2 (converted)
Rattus norvegicus [2] = test: Tested for inhibition of OT-stimulated uterine activity in the rat after an intravenous dose; format: functional
Oxytocin receptor [3] = target: T1, Oxytocin receptor (Homo sapiens, UniProt P30559); test: Tested against human uterine OT receptor
T1 sequence (P30559 whole entry): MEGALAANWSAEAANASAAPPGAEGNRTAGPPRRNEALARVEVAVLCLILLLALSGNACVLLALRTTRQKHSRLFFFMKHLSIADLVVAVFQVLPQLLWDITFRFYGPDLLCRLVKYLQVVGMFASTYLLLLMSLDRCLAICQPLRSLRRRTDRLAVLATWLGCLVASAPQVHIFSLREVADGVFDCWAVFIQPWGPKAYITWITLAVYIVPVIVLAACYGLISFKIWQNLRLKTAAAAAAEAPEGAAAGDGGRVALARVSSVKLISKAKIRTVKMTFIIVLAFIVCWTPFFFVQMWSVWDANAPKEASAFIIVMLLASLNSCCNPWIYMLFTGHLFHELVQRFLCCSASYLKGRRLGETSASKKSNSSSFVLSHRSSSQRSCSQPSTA

Oxytocin receptor [4] = target: T2, Oxytocin receptor (Rattus norvegicus, UniProt P70536); test: Tested against rat uterine OT receptor
T2 sequence (P70536 whole entry): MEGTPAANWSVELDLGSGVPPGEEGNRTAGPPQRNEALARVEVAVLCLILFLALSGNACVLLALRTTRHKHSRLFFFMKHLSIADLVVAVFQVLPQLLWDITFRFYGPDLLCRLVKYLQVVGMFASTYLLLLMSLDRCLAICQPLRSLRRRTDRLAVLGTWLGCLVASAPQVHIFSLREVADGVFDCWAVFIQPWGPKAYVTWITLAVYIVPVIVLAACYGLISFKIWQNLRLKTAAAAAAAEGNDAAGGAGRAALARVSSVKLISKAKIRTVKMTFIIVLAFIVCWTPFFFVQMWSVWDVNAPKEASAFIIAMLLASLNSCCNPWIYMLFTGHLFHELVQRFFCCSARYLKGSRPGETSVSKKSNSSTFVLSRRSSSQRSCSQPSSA
Summary of the method: (§1)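 Uteri taken from rats given diethylstilbestrol dipropionate (0.3 mg/kg ip, 18–24 h before), crude membranes. 1 nM [3H]OT (30–60 Ci/mmol), equilibrium 60 min at 22 °C in 50 mM Tris-HCl, 5 mM MgCl2, 0.1% BSA, pH 7.4. Nonspecific binding with 1 mM unlabeled OT. Filtered on glass fiber. Initial single-concentration screen, then IC50 from seven concentrations by linear regression.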

Oxytocin receptor [5] = target: T2, Oxytocin receptor; test: Inhibition of radioligand [3H]oxytocin binding at the oxytocin (OT) receptor in rat uterine tissue; summary of the method: as §1
Vasopressin V2 receptor = Vasopressin V2 receptor (Rattus norvegicus, UniProt Q00788); test: Inhibition of radioligand [3H]-AVP binding to the vasopressin V2 receptor in rat kidney tissue
Summary of the method: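 [3H]AVP (80–90 Ci/mmol) at 2 nM competed on crude membranes from male rat kidney medulla (V2 sites). Equilibrium 30 min at 30 °C in 100 mM Tris-HCl, 5 mM MgCl2, 0.1% BSA, 50 μM PMSF, 50 μg/mL bacitracin, pH 8.0. Nonspecific binding with 10 μM unlabeled AVP. Glass-fiber filtration. IC50 by linear regression of % inhibition vs log concentration, seven concentrations.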

Vasopressin V1 receptor = Vasopressin V1 receptor (Rattus norvegicus, UniProt P48974+P30560); test: Inhibition of radioligand [3H]AVP binding to the vasopressin V1 receptor in rat liver tissue
Summary of the method: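 Crude membranes from male rat liver (V1 sites) competed with 1 nM [3H]AVP (80–90 Ci/mmol). Equilibrium 30 min, 30 °C, buffer 100 mM Tris-HCl, 5 mM MgCl2, 0.1% BSA, 50 μM PMSF, 50 μg/mL bacitracin, pH 8.0. 10 μM unlabeled AVP for nonspecific binding. Filtration through glass-fiber filters. IC50 from linear regression over seven concentrations.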

Vasopressin V2 receptor, sequence (Q00788 whole entry): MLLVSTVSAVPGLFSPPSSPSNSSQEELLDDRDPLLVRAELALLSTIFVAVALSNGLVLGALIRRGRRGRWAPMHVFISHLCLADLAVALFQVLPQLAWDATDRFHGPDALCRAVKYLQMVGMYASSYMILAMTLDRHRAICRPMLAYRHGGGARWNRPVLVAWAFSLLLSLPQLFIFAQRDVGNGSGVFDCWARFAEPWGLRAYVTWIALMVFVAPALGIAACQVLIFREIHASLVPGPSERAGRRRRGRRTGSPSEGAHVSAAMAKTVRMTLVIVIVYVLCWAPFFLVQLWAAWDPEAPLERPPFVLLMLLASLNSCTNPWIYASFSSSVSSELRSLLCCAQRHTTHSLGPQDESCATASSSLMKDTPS

SMILES | Kb (Rattus norvegicus [1]) [nM] | AD50 (Rattus norvegicus [2]) [mg/kg] | Ki (Oxytocin receptor [3]) [nM] | Ki (Oxytocin receptor [4]) [nM] | IC50 (Oxytocin receptor [5]) [nM] | IC50 (Vasopressin V2 receptor) [nM] | IC50 (Vasopressin V1 receptor) [nM]
CC1(C)[C@@H]2CC[C@@]1(CS(=O)(=O)N1CCC3(CCc4ccccc43)CC1)[C@@H](NC(=O)Cc1c[nH]cn1)C2 | 11.7 | 1.5 | 61 | 26 | 52 | 17000 | 5600
CC1(C)[C@@H]2CC[C@@]1(CS(=O)(=O)N1CCC3(CCc4ccccc43)CC1)[C@@H](NC(=O)NC1CN3CCC1CC3)C2 (single isomer, unassigned; isomer B) |  |  |  |  | 37 | 11000 | 2100
CC1(C)[C@@H]2CC[C@@]1(CS(=O)(=O)N1CCC3(CCc4ccccc43)CC1)[C@@H](NC(=O)C(CCS(C)(=O)=O)c1c[nH]cn1)C2 (stereo in doubt) |  |  |  |  | 11 | 2900 | 1500
CC1(C)[C@@H]2CC[C@@]1(CS(=O)(=O)N1CCC3(CCc4ccccc43)CC1)[C@@H](N1C(=O)NC(Cc3c[nH]cn3)C1=O)C2 (stereo in doubt) |  |  |  |  | 13 | 1400 | 420
